Test results reported in ChEMBL document CHEMBL4627246, “Pyroglutamide-Based P2X7 Receptor Antagonists Targeting Inflammatory Bowel Disease” (J Med Chem, 2020).
Active and inactive are the calls of the source. No rule for the calls is given here.

Biological target: T1, P2X purinoceptor 7 (Homo sapiens) (UniProt Q99572)
T1 sequence (whole entry): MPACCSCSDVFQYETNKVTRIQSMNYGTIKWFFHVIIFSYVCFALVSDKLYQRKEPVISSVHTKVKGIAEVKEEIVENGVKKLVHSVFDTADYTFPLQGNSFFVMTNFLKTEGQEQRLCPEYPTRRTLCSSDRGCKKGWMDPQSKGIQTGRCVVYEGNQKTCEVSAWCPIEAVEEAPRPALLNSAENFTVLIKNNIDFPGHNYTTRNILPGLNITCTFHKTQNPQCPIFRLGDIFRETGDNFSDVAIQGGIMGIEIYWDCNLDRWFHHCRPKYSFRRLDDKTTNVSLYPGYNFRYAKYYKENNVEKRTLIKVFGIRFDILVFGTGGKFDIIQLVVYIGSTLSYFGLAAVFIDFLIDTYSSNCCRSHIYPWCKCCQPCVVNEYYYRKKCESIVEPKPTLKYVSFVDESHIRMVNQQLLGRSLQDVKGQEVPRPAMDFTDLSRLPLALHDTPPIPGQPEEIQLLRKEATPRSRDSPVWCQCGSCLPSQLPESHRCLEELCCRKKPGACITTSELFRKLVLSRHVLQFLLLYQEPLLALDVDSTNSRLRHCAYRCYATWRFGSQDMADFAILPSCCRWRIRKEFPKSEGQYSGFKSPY
Experiment: Inhibition of human P2X7 expressed in human HEK293 cells assessed as reduction in BzATP-stimulated TO-PRO-3 incorporation at 10 uM preincubated with compound and TO-PRO-3 for 15 mins prior to BzATP addition and measured after 1 hr by Fluo-3AM dye based flow cytometry relative to control
Assay type: cell-based
Procedure, shortened: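 HEK-293 cells overexpressing human P2RX7 loaded with Fluo-3 AM, then incubated with TO-PRO-3 (large pore uptake) and propidium iodide (viability) plus compound (10⁻⁵ M single point) for 15 min before BzATP 100 µM. After 1 h, flow cytometry; percentage of Fluo-3/TO-PRO-3 double-positive cells calculated. Mean of n ≥ 2 with positive control.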

inhibition	SMILES
0%	CN(C)/C=C1\C[C@H]2C(=O)N(CCc3ccccc3)C(N(C)C)N2C1=O (stereo partly specified)
inactive	COc1cc(NC(=O)[C@@H]2CCC(=O)N2)cc(OC)c1OC
0%	COc1ccccc1CNC(=O)[C@@H]1C/C(=C\N(C)C)C(=O)N1
inactive	COC(=O)[C@@H]1CCC(=O)N1Cc1ccc(Br)cc1
inactive	O=C1CC[C@@H](C(=O)NCCc2ccc(Cl)cc2Cl)N1
inactive	COC(=O)[C@@H]1CCC(=O)N1Cc1ccc(C)cc1
inactive	COC(=O)[C@@H]1CCC(=O)N1c1ccccc1Cl
0%	O=C(NCc1ccc(Cl)cc1Cl)[C@@H]1CCC(=O)N1c1cc(Cl)cc(Cl)c1
inactive	COC(=O)[C@@H]1CCC(=O)N1C(c1ccccc1)c1ccccc1
0%	CN(C)C(=O)[C@@H]1CCC(=O)N1c1ccccc1
inactive	COC(=O)[C@@H]1CCC(=O)N1c1cccs1
85%	O=C(NCc1ccc(Cl)cc1Cl)[C@@H]1CCC(=O)N1Cc1ccccc1Cl
inactive	C[C@@H](NC(=O)[C@@H]1CCC(=O)N1)c1ccccc1
0%	O=C(NCc1ccccc1)[C@@H]1CCC(=O)N1Cc1ccccc1
0%	O=C(NCc1ccco1)[C@@H]1CCC(=O)N1Cc1ccc(Cl)cc1Cl
inactive	O=C1CC[C@@H](C(=O)Nc2ccc(Cl)cc2Cl)N1
inactive	COC(=O)[C@@H]1CCC(=O)N1Cc1ccc(OC)cc1
inactive	O=C1CC[C@@H](C(=O)NC2CC3CCC2C3)N1 (stereo partly specified)
0%	O=C(NCc1ccc(Cl)cc1Cl)[C@@H]1CCC(=O)N1c1cccc(C(F)(F)F)c1
inactive	COc1ccc(NC(=O)[C@@H]2CCC(=O)N2)c(OC)c1
inactive	O=C1CC[C@@H](C(=O)NCc2ccccc2Cl)N1
inactive	COc1ccc(CNC(=O)[C@@H]2CCC(=O)N2)cc1

inhibition	SMILES
inactive	COC(=O)[C@@H]1CCC(=O)N1Cc1ccc([N+](=O)[O-])cc1
inactive	O=C1CC[C@@H](C(=O)NCc2cccc(C(F)(F)F)c2Cl)N1
inactive	COc1ccc(NC(=O)[C@@H]2CCC(=O)N2)cc1F
inactive	COC(=O)[C@@H]1CCC(=O)N1Cc1ccccc1
inactive	O=C1CC[C@@H](C(=O)Nc2ccncc2)N1
inactive	COC(=O)[C@@H]1CCC(=O)N1c1cccc2ncccc12
inactive	O=C1CC[C@@H](C(=O)NCCc2ccccc2)N1
inactive	COC(=O)[C@@H]1CCC(=O)N1[Si](C)(C)C
0%	O=C(NCc1ccc(Cl)cc1Cl)[C@@H]1CCC(=O)N1c1ccccc1Cl
0%	O=C(NCCc1ccccc1)[C@@H]1CCC(=O)N1Cc1ccccc1
inactive	COC(=O)[C@@H]1CCC(=O)N1c1ccncc1
inactive	COC(=O)[C@@H]1CCC(=O)N1c1ccc(C#N)cc1
inactive	Cc1ccc(NC(=O)[C@@H]2CCC(=O)N2)cc1
0%	O=C(Nc1ccc(Cl)cc1Cl)[C@@H]1CCC(=O)N1c1ccccc1
inactive	O=C1CC[C@@H](C(=O)NC2CCCCC2)N1
inactive	COC(=O)[C@@H]1CCC(=O)N1
inactive	COC(=O)[C@@H]1CCC(OC)=N1
inactive	COC(=O)[C@@H]1CCC(=O)N1C(c1ccc(Cl)cc1)c1ccc(Cl)cc1
92%	O=C(NCc1ccc(Cl)cc1Cl)C1CC(=O)N(c2cccs2)C1 (stereo unspecified)
inactive	COC(=O)[C@@H]1CCC(=O)N1C
inactive	C[C@H](NC(=O)[C@@H]1CCC(=O)N1)c1ccccc1
0%	C[C@H](NC(=O)[C@@H]1C/C(=C\N(C)C)C(=O)N1)c1ccccc1

inhibition	SMILES
0%	O=C(NCc1ccccc1Cl)[C@@H]1CCC(=O)N1Cc1ccc(Cl)cc1Cl
inactive	NC(=O)[C@@H]1CCC(=O)N1
0%	CN(C)C1N(Cc2ccc(Cl)cc2Cl)C(=O)[C@@H]2CC(=O)C(=O)N12 (stereo partly specified)
inactive	COC(=O)[C@@H]1CCC(=O)N1c1ccc(OC)cc1
0%	C[C@@H](c1ccccc1)N1C(=O)[C@@H]2C/C(=C\N(C)C)C(=O)N2C1N(C)C (stereo partly specified)
inactive	COC(=O)[C@@H]1CCC(=O)N1c1cccc(C(F)(F)F)c1
inactive	O=C1CC[C@@H](C(=O)NCc2ccncc2)N1
inactive	COc1ccccc1CNC(=O)[C@@H]1CCC(=O)N1
0%	O=C(NCc1ccc(Cl)cc1Cl)[C@@H]1CCC(=O)N1Cc1ccc([N+](=O)[O-])cc1
0%	C[C@H](NC(=O)[C@@H]1CCC(=O)N1c1cccs1)c1ccc(Cl)cc1Cl
inactive	O=C1CC[C@@H](C(=O)Nc2ccccc2)N1
inactive	COC(=O)[C@@H]1CCC(=O)N1Cc1ccc(Cl)cc1Cl
inactive	COC(=O)C1C/C(=C\N(C)C)C(=O)N1C(=O)OC (stereo unspecified)
0%	Cc1ccc(CN2C(=O)CC[C@H]2C(=O)NCCc2ccccc2)cc1
inactive	COC(=O)[C@@H]1COC(=O)N1
0%	O=C(NCc1ccc(Cl)cc1Cl)[C@@H]1CCC(=O)N1c1cccc2ncccc12
inactive	COC(=O)[C@@H]1CCC(=O)N1c1ccoc1
inactive	COC(=O)[C@@H]1CCC(=O)N1c1ccc(Cl)cc1Cl
inactive	O=C1CC[C@@H](C(=O)NCc2ccccc2)N1
53%	CN(C)/C=C1\C[C@@H](C(=O)NCc2ccc(Cl)cc2Cl)NC1=O
inactive	COc1ccc(NC(=O)[C@@H]2CCC(=O)N2)cc1
0%	C[C@@H](NC(=O)[C@@H]1C/C(=C\N(C)C)C(=O)N1)c1ccccc1

inhibition	SMILES
inactive	CCCCCCNC(=O)[C@@H]1CCC(=O)N1
inactive	O=C1CC[C@@H](C(=O)NCc2ccc(Cl)cc2Cl)N1
0%	O=C(NCc1ccc(Cl)cc1Cl)[C@@H]1CCC(=O)N1c1ccncc1
inactive	O=C1N[C@H](C(=O)O)CO1
0%	O=C(NCCc1ccccc1)[C@@H]1CCC(=O)N1Cc1ccc([N+](=O)[O-])cc1
inactive	COc1ccc(CNC(=O)[C@@H]2CCC(=O)N2)c(OC)c1
inactive	O=C1CC[C@@H](C(=O)NCC2CCCCC2)N1
6%	CN(C)/C=C1\CC[C@@H](C(=O)NCc2ccc(Cl)cc2Cl)NC1=O
0%	O=C(NCc1ccc(Cl)cc1Cl)[C@@H]1CCC(=O)N1Cc1ccc(Cl)cc1Cl
inactive	O=C1CC[C@@H](C(=O)NCc2cc(C(F)(F)F)ccc2Cl)N1
inactive	COC(=O)[C@@H]1CCC(=O)N1Cc1ccccc1Cl
76%	O=C(NCc1ccc(Cl)cc1Cl)[C@@H]1C/C(=N\O)C(=O)N1c1cccs1
0%	CN(C)/C=C1\C[C@H]2C(=O)N(Cc3ccccc3)C(N(C)C)N2C1=O (stereo partly specified)
inactive	COC(=O)[C@@H]1CCC(=O)N1Cc1ccc(Cl)cc1
0%	O=C1CCCC(C(=O)O)N1 (stereo unspecified)
inactive	COC(=O)[C@@H]1CCC(=O)N1c1cc(Cl)cc(Cl)c1
inactive	COC(=O)[C@@H]1CCC(=O)N1c1ccccc1
inactive	COC(=O)[C@@H]1CCC(=O)N1c1ccc(Cl)cc1
0%	COc1cc(N2C(=O)[C@@H]3C/C(=C\N(C)C)C(=O)N3C2N(C)C)cc(OC)c1OC (stereo partly specified)

SMILES	inhibition
COC(=O)C1CNC(=O)C1 (stereo unspecified)	inactive
